Common to all, as to assay type: cell-based, human
The subject of experiment [1] is A549 cells. As to the kind of experiment: Reactive oxygen species. Particulars: 18f at 5, 3 and 1.5 μM, 48 h. In a few lines: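 A549 cells (1 × 10^5, six-well) were grown 24 h, then exposed to test compound at 1.5, 3 and 5 μM for 48 h. 0.05% H2O2 positive control was added 1 h before the end. Cells were PBS-washed and loaded with DCFH-DA (10 mM as printed) for 30 min in the dark, rewashed, and viewed by inverted fluorescence microscopy.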

For experiment [2], the system named is A549 cells. Put plainly: Apoptosis assay through DAPI staining. Particulars: 18f at 5, 3 and 1.5 μM, 48 h, paclitaxel positive control.
Experiment [3] relates to A549 cells. As to the kind of experiment: Loss of mitochondrial membrane potential. Particulars: A549, 48 h. A digest of the protocol: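 A549 cells (1 × 10^5/mL/well, six-well plates) were treated for 48 h with 1.5, 3.0 or 5.0 μM test compound; paclitaxel served as positive control. After an ice-cold PBS wash, cells took up rhodamine-123 (final 0.2 mM) for 20–30 min in the dark in the incubator. Cells were washed again and fluorescence was assessed qualitatively by microscopy.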

As for `CC(=O)O[C@H]1C(=O)[C@@]2(C)[C@H]([C@H](OC(=O)c3ccccc3)[C@]3(O)C[C@H](OC(=O)[C@H](O)[C@@H](NC(=O)c4ccccc4)c4ccccc4)C(C)=C1C3(C)C)[C@]1(OC(C)=O)CO[C@@H]1C[C@@H]2O` [paclitaxel], the “intracellular ROS (DCFDA fluorescence, qualitative)” value in experiment [1] is reported as “higher in the treated groups”. The “nuclear morphological changes (DAPI staining)” value in experiment [2] is “chromatin condensation, nuclear blebbing, and formation of apoptotic bodies”. In addition, the “loss of mitochondrial membrane potential (rhodamine-123 fluorescence)” value in experiment [3] (18f at 3.0 μM) is recorded as “quite similar”; in experiment [3] (18f at 5 μM, paclitaxel at its IC50 doses), “maximum loss in the mitochondrial membrane potential”.

(Values after PMC9476207 (ACS Omega, 2022).)
